Columns and labels:
Type in all cases: toxicity, cell-based
U2OS [1] = experiment: Multiplex assay against U2OS; conditions: human
Method in brief: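 Four dyes were applied at seeding to live cells: Hoechst33342, BioTracker Green Microtubule Cytoskeleton Dye, MitoTracker Red and Annexin V Alexa Fluor 680. Imaging after compound addition used a CQ1 microscope at 37°C and 5% CO2. CellPathfinder machine-learning gating then sorted cells into Hoechst high-intensity objects or normal cells, normal cells into healthy, pyknosed or fragmented nuclei, and pyknosed cells into mitotic or apoptotic, with tubulin, mitochondrial-mass and membrane-permeability phenotypes given as per cents of healthy-nucleus cells.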

U2OS [2] = experiment: Incucyte cell viability with U2OS; conditions: human, 10 µM, compound concentration 10 uM; note: filed as whole numbers so only -1 and 0 and 1 occur
HEK-293T = experiment: Incucyte cell viability with HEK293T; conditions: human, 10 µM, compound concentration 10 uM; note: filed as whole numbers so only -1 and 0 and 1 occur
Fibroblast = experiment: Incucyte cell viability with human fibroblast; conditions: 10 µM, compound concentration 10 uM; note: filed as whole numbers so only -1 and 0 and 1 occur
[3] = 12 h, 1 µM, compound concentration 1 uM, replicate 1
[4] = 12 h, 1 µM, compound concentration 1 uM, replicate 2
[5] = 12 h, 10 µM, compound concentration 10 uM, replicate 1
[6] = 12 h, 10 µM, compound concentration 10 uM, replicate 2
[7] = 24 h, 1 µM, compound concentration 1 uM, replicate 1
[8] = 24 h, 1 µM, compound concentration 1 uM, replicate 2
[9] = 24 h, 10 µM, compound concentration 10 uM, replicate 1
[10] = 24 h, 10 µM, compound concentration 10 uM, replicate 2
[11] = 0 h, replicate number 1, timepoint 0 hours
[12] = 6 h, replicate number 1, timepoint 6 hours
[13] = 12 h, replicate number 1, timepoint 12 hours
[14] = 18 h, replicate number 1, timepoint 18 hours
[15] = 24 h, replicate number 1, timepoint 24 hours
[16] = 24 h, replicate number 2, timepoint 24 hours

Cc1c(Nc2ccc(S(=O)(=O)N3CCN(C)CC3)cc2F)nc2ccc(Nc3cnn(C4CC4)c3)cn2c1=O
Population Apoptotic (%) (U2OS [1]; [3]): 50% | Population Fragmented Nuclei (%) (U2OS [1]; [3]): 7% | Population Healthy Nuclei (%) (U2OS [1]; [3]): 81% | Population Hoechst High Intensity Objects (%) (U2OS [1]; [3]): 3% | Population Membrane Permeable-Phenotype (%) (U2OS [1]; [3]): 58% | Population Mitochondria Different-Phenotype (%) (U2OS [1]; [3]): 9% | Population Mitotic Cells (%) (U2OS [1]; [3]): 50% | Population Normal (%) (U2OS [1]; [3]): 96% | Population Pyknosed Nuclei (%) (U2OS [1]; [3]): 11% | Population Tubulin-Different-Phenotype (%) (U2OS [1]; [3]): 53% | Total Cell Count (U2OS [1]; [3]): 194 | Population Apoptotic (%) (U2OS [1]; [4]): 0% | Population Fragmented Nuclei (%) (U2OS [1]; [4]): 3% | Population Healthy Nuclei (%) (U2OS [1]; [4]): 93% | Population Hoechst High Intensity Objects (%) (U2OS [1]; [4]): 6% | Population Membrane Permeable-Phenotype (%) (U2OS [1]; [4]): 40% | Population Mitochondria Different-Phenotype (%) (U2OS [1]; [4]): 18% | Population Mitotic Cells (%) (U2OS [1]; [4]): 100% | Population Normal (%) (U2OS [1]; [4]): 93% | Population Pyknosed Nuclei (%) (U2OS [1]; [4]): 3% | Population Tubulin-Different-Phenotype (%) (U2OS [1]; [4]): 34% | Total Cell Count (U2OS [1]; [4]): 124 | Population Apoptotic (%) (U2OS [1]; [5]): 27% | Population Fragmented Nuclei (%) (U2OS [1]; [5]): 2% | Population Healthy Nuclei (%) (U2OS [1]; [5]): 91% | Population Hoechst High Intensity Objects (%) (U2OS [1]; [5]): 3% | Population Membrane Permeable-Phenotype (%) (U2OS [1]; [5]): 7% | Population Mitochondria Different-Phenotype (%) (U2OS [1]; [5]): 21% | Population Mitotic Cells (%) (U2OS [1]; [5]): 72% | Population Normal (%) (U2OS [1]; [5]): 96% | Population Pyknosed Nuclei (%) (U2OS [1]; [5]): 5% | Total Cell Count (U2OS [1]; [5]): 459 | Population Apoptotic (%) (U2OS [1]; [6]): 37% | Population Fragmented Nuclei (%) (U2OS [1]; [6]): 9% | Population Healthy Nuclei (%) (U2OS [1]; [6]): 82% | Population Hoechst High Intensity Objects (%) (U2OS [1]; [6]): 15% | Population Membrane Permeable-Phenotype (%) (U2OS [1]; [6]): 9% | Population Mitochondria Different-Phenotype (%) (U2OS [1]; [6]): 32% | Population Mitotic Cells (%) (U2OS [1]; [6]): 62% | Population Normal (%) (U2OS [1]; [6]): 84% | Population Pyknosed Nuclei (%) (U2OS [1]; [6]): 7% | Population Tubulin-Different-Phenotype (%) (U2OS [1]; [6]): 20% | Total Cell Count (U2OS [1]; [6]): 603 | Population Apoptotic (%) (U2OS [1]; [7]): 50% | Population Fragmented Nuclei (%) (U2OS [1]; [7]): 10% | Population Healthy Nuclei (%) (U2OS [1]; [7]): 80% | Population Hoechst High Intensity Objects (%) (U2OS [1]; [7]): 1% | Population Membrane Permeable-Phenotype (%) (U2OS [1]; [7]): 37% | Population Mitochondria Different-Phenotype (%) (U2OS [1]; [7]): 15% | Population Mitotic Cells (%) (U2OS [1]; [7]): 50% | Population Normal (%) (U2OS [1]; [7]): 98% | Population Pyknosed Nuclei (%) (U2OS [1]; [7]): 9% | Population Tubulin-Different-Phenotype (%) (U2OS [1]; [7]): 33% | Total Cell Count (U2OS [1]; [7]): 275 | Population Apoptotic (%) (U2OS [1]; [8]): 42% | Population Fragmented Nuclei (%) (U2OS [1]; [8]): 6% | Population Healthy Nuclei (%) (U2OS [1]; [8]): 87% | Population Hoechst High Intensity Objects (%) (U2OS [1]; [8]): 5% | Population Membrane Permeable-Phenotype (%) (U2OS [1]; [8]): 19% | Population Mitochondria Different-Phenotype (%) (U2OS [1]; [8]): 10% | Population Mitotic Cells (%) (U2OS [1]; [8]): 57% | Population Normal (%) (U2OS [1]; [8]): 94% | Population Pyknosed Nuclei (%) (U2OS [1]; [8]): 6% | Population Tubulin-Different-Phenotype (%) (U2OS [1]; [8]): 19% | Total Cell Count (U2OS [1]; [8]): 152 | Population Apoptotic (%) (U2OS [1]; [9]): 50% | Population Fragmented Nuclei (%) (U2OS [1]; [9]): 3% | Population Healthy Nuclei (%) (U2OS [1]; [9]): 91% | Population Hoechst High Intensity Objects (%) (U2OS [1]; [9]): 2% | Population Membrane Permeable-Phenotype (%) (U2OS [1]; [9]): 5% | Population Mitochondria Different-Phenotype (%) (U2OS [1]; [9]): 15% | Population Mitotic Cells (%) (U2OS [1]; [9]): 50% | Population Normal (%) (U2OS [1]; [9]): 97% | Population Pyknosed Nuclei (%) (U2OS [1]; [9]): 5% | Population Tubulin-Different-Phenotype (%) (U2OS [1]; [9]): 26% | Total Cell Count (U2OS [1]; [9]): 480 | Population Apoptotic (%) (U2OS [1]; [10]): 30% | Population Fragmented Nuclei (%) (U2OS [1]; [10]): 5% | Population Healthy Nuclei (%) (U2OS [1]; [10]): 85% | Population Hoechst High Intensity Objects (%) (U2OS [1]; [10]): 11% | Population Membrane Permeable-Phenotype (%) (U2OS [1]; [10]): 10% | Population Mitochondria Different-Phenotype (%) (U2OS [1]; [10]): 26% | Population Mitotic Cells (%) (U2OS [1]; [10]): 69% | Population Normal (%) (U2OS [1]; [10]): 88% | Population Pyknosed Nuclei (%) (U2OS [1]; [10]): 9% | Population Tubulin-Different-Phenotype (%) (U2OS [1]; [10]): 20% | Total Cell Count (U2OS [1]; [10]): 644 | Growth Rate (U2OS [2]; [11]): 0 | Growth Rate (U2OS [2]; [12]): 0 | Growth Rate (U2OS [2]; 6 h, replicate number 2, timepoint 6 hours): 1 | Growth Rate (U2OS [2]; [13]): 0 | Growth Rate (U2OS [2]; 12 h, replicate number 2, timepoint 12 hours): 1 | Growth Rate (U2OS [2]; [14]): 0 | Growth Rate (U2OS [2]; 18 h, replicate number 2, timepoint 18 hours): 1 | Growth Rate (U2OS [2]; [15]): 0 | Growth Rate (U2OS [2]; [16]): 1 | Growth Rate (HEK-293T; [11]): 1 | Growth Rate (HEK-293T; [12]): 0 | Growth Rate (HEK-293T; [13]): 0 | Growth Rate (HEK-293T; [14]): 0 | Growth Rate (HEK-293T; [15]): 0 | Growth Rate (Fibroblast; 0 h, replicate number 2, timepoint 0 hours): 0 | Growth Rate (Fibroblast; [12]): 0 | Growth Rate (Fibroblast; [13]): 0 | Growth Rate (Fibroblast; [14]): 0 | Growth Rate (Fibroblast; [15]): 0 | Growth Rate (Fibroblast; [16]): 1
